The test system of experiment [1] is HUVEC. Kind of experiment: HUVEC morphology and cell number, inverted microscope. Format: cell-based, human. Conditions: peptide 100 μM, 4 h, then Ang II 5 μM, 24 h; 200×. In a few lines: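 HUVECs were suspended in fresh medium at a final 4 × 10^5 cells/well in 6-well plates and given 100 μM test peptide for 4 h. Medium was discarded, then 5 μM Ang II was added for 24 h. Cells were observed and photographed under an inverted microscope.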

The next experiment concerns CAT. Kind of experiment: CAT activity in HUVEC. Format: cell-based, human. Conditions: peptide 100 μM, 4 h, then Ang II 5 μM, 24 h; assay kit; n = 3.
Another experiment concerns SOD. Kind of experiment: SOD activity in HUVEC. In kind it is cell-based, human. Conditions: peptide 100 μM, 4 h, then Ang II 5 μM, 24 h; assay kit; n = 3.
The test system of a further experiment is GSH-Px. Kind of experiment: GSH-Px activity in HUVEC. In kind it is cell-based, human. Conditions: peptide 100 μM, 4 h, then Ang II 5 μM, 24 h; assay kit; n = 3.
The test system of experiment [2] is HUVEC. Kind of experiment: MDA content in HUVEC. In kind it is cell-based, human. Conditions: 24 h, n = 3.
Experiment [3] relates to HUVEC. The experiment in a line: NO level in HUVEC. In kind it is cell-based, human. Conditions: peptide 100 μM, 4 h, then Ang II 5 μM, 24 h; for NO level: assay kit, n = 3.
The subject of the next experiment is Nrf2. The experiment in a line: Western blot, Nrf2 expression in HUVEC. In kind it is cell-based, human. The note with it: peptide 100 μM, 4 h, then Ang II 5 μM, 24 h; for expression of Nrf2 protein: gray scale analysis of bands. The procedure, abridged: (§1)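 HUVECs at 5 × 10^6 cells/well, pretreated with 100 μM test peptide 4 h, then Ang II 5 μM 24 h. Lysed in ice-cold buffer 30 min, spun 12,000 × g 10 min, protein by BCA. Denatured 95 °C 10 min, 20–40 μg on 10% SDS-PAGE, PVDF transfer. Blocked in 5% BSA 1 h RT, primary antibody 4 °C overnight, secondary 1 h RT. Triplicate, mean ± SD.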

The test system of the next experiment is HO-1. Kind of experiment: Western blot, HO-1 expression in HUVEC. In kind it is cell-based, human. Conditions: peptide 100 μM, 4 h, then Ang II 5 μM, 24 h; gray scale analysis of bands. The procedure, abridged: as §1
Background: A western blot detects proteins with antibodies after separation by electrophoresis.

In a further experiment the test system is NQO1. Kind of experiment: Western blot, NQO1 expression in HUVEC. Format: cell-based, human. Conditions: peptide 100 μM, 4 h, then Ang II 5 μM, 24 h; gray scale analysis of bands. In a few lines:
as §1

A further experiment has as its system eNOS. Kind of experiment: Western blot, eNOS expression in HUVEC. Conditions: peptide 100 μM, 4 h, then Ang II 5 μM, 24 h. Format: cell-based, human. The procedure, abridged: as §1
Another experiment concerns p-eNOS. The experiment in a line: Western blot, p-eNOS in HUVEC. In kind it is cell-based, human. Conditions: peptide 100 μM, 4 h, then Ang II 5 μM, 24 h. In a few lines: as §1
The next experiment has as its system ET-1. The experiment in a line: Western blot, ET-1 expression in HUVEC. Format: cell-based, human. The note with it: peptide 100 μM, 4 h, then Ang II 5 μM, 24 h. In a few lines:
as §1

The next experiment has as its system HepG2. Conditions: cited from earlier work.
The subject of another experiment is HUVECs. Conditions: Ang II-stimulated HUVECs; cited from earlier work.
Another experiment concerns eNOS and ET-1. The note with it: cited from earlier work.

On to PSRILYG [PG-7], for which the number of cells entry in the experiment on HUVEC [1] was “significantly reversed”. Besides, the CAT activity result in the experiment on CAT is “significantly rebounded to the levels in the Con group”. In addition, in the experiment on SOD, the SOD activity result is recorded as “significantly rebounded to the levels in the Con group”. Moreover, the GSH-Px activity result with GSH-Px is “significantly rebounded to the levels in the Con group”. Further, the “level of intracellular MDA” value in the experiment with HUVEC [2] (peptide 100 μM, 4 h, then Ang II 5 μM, assay kit) was “decreased to that of the Con group”. Besides, the NO level result with HUVEC [3] is “increased”. In addition, the “NO level higher than in the Ang II group” value in the experiment on HUVEC [3] (compared to Ang II group) is “more than 100%”. The “Nrf2 content higher than in the Con group” value in the experiment with Nrf2 (compared to Con group) is listed as “about 50%”. In addition, in the experiment on Nrf2, the “expression of Nrf2 protein” value is given as “reversed the inhibitory effect of Ang II”. Besides, in the experiment on HO-1, the HO-1 expression entry is “higher than that in the KA-8 group”. Besides, in the experiment on NQO1, the NQO1 expression result is given as “increased”. Moreover, the eNOS expression entry in the experiment on eNOS is “increased”. Further, the “eNOS level higher than in the Ang II group” value with eNOS (compared to Ang II group) is recorded as “more than 100%”. Moreover, the “eNOS phosphorylation (p-eNOS)” value with p-eNOS is given as “increased”. Besides, the “p-eNOS level higher than in the Ang II group” value with p-eNOS (compared to Ang II group) was “more than 100%”. In addition, the ET-1 expression result in the experiment on ET-1 is reported as “markedly blocked the Ang II-induced changes”. The “protection against hyperglycemia-induced HepG2 damage” value in the experiment on HepG2 is recorded as “revealed the protective effects”.

LSGYGP: the “protection against oxidative stress and endothelial injury” value in the experiment on HUVECs was “revealed protective effects”. Further, the “effect on eNOS and ET-1 levels” value with eNOS and ET-1 is on record as “improvement effects”.

As to IVTNWDDMEK, the “effect on eNOS and ET-1 levels” value with eNOS and ET-1 is “improvement effects”.

Take KLHDEEVA [KA-8]: in the experiment on HUVEC [1], the HUVEC morphology entry is “did not improve the number and morphology of cells as significantly as PG-8”; the number of cells entry is “did not improve the number and morphology of cells as significantly as PG-8”. For the same substance, the CAT activity entry in the experiment on CAT is listed as “significantly reversed the decline”. Also, in the experiment on SOD, the SOD activity entry is “significantly reversed the decline”. Further, the GSH-Px activity entry in the experiment on GSH-Px is recorded as “significantly reversed the decline”. Further, the NO level entry in the experiment on HUVEC [3] is “increased”. Moreover, in the experiment with Nrf2, the “expression of Nrf2 protein” value is “reversed the inhibitory effect of Ang II”. The HO-1 expression result in the experiment on HO-1 is on record as “increased”. In addition, the NQO1 expression entry with NQO1 was “increased”. For the same substance, the eNOS expression entry in the experiment with eNOS is recorded as “increased”. Further, the “eNOS phosphorylation (p-eNOS)” value in the experiment on p-eNOS is on record as “increased”. In addition, in the experiment with ET-1, the ET-1 expression result is listed as “markedly blocked the Ang II-induced changes”. The “protection against hyperglycemia-induced HepG2 damage” value in the experiment on HepG2 was “revealed the protective effects”.

For “Angiotensin II [Ang II, reference compound]”, in the experiment with HUVEC [1], the HUVEC morphology entry is “polygonal or round with the blurred cell boundaries” and the number of cells entry is listed as “significantly reduced compared with the Con group”. Also, the CAT activity entry in the experiment on CAT was “significantly reduced”. For the same substance, the SOD activity entry in the experiment with SOD is reported as “significantly reduced”. Also, the GSH-Px activity result in the experiment with GSH-Px was “significantly reduced”. For the same substance, in the experiment on HUVEC [2] (Ang II 5 μM, compared to Con group), the “increase of MDA content compared to the Con group” value worked out at 200%. Also, in the experiment on HUVEC [3], the NO level entry is reported as “obvious inhibition”. Further, in the experiment with Nrf2, the “expression of Nrf2 protein” value is reported as “significantly inhibited”. The eNOS expression result in the experiment on eNOS is given as “obvious inhibition”. Moreover, the “eNOS phosphorylation (p-eNOS)” value with p-eNOS is “obvious inhibition”. Moreover, the ET-1 expression result with ET-1 is reported as “increased”.

As to IPIPATKT, the “effect on eNOS and ET-1 levels” value in the experiment on eNOS and ET-1 is reported as “improvement effects”.

Values taken from PMC10634246 (ACS Omega, 2023).
